The source of these data is ChEMBL document CHEMBL1143135, “A structure-activity relationship study and combinatorial synthetic approach of C-terminal modified bifunctional peptides that are delta/mu opioid receptor agonists and neurokinin 1 receptor antagonists” (J Med Chem, 2008).

Data set [1] deals with Substance-P receptor (Homo sapiens, UniProt P25103). Description: Displacement of [3H]substance P from human NK1 receptor expressed in CHO cells. In kind it is cell-based.
The target of data set [2] is Substance-P receptor (Rattus norvegicus) (UniProt P14600). Description: Displacement of [3H]substance P from rat NK1 receptor expressed in CHO cells at 1 uM. In kind it is cell-based.
Chain of Substance-P receptor (Rattus norvegicus) (P14600 whole entry): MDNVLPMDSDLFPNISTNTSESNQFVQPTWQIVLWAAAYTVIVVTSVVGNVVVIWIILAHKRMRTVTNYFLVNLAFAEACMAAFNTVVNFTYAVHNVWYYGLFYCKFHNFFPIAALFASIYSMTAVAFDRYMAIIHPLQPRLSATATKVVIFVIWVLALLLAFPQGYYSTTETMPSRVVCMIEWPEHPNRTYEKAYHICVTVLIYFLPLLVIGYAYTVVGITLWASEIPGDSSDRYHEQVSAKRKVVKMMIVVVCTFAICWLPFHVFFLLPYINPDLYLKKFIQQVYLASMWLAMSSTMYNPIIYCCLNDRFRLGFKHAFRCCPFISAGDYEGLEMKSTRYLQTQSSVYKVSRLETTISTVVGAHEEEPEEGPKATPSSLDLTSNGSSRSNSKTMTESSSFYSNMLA
Data set [3] in a line: Lipophilicity, log D at pH 7.4. The settings on record: buffer. The data set is classed as physicochemical. The procedure, abridged:
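2 mg peptide in 500 µL 0.05 M HEPES/0.1 M NaCl, pH 7.4, shaken with 500 µL 1-octanol for 12 h at rt. Phases separated by centrifugation and each phase analysed by HPLC at 230 nm.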

Data set [4] deals with Substance-P receptor (Rattus norvegicus) (UniProt P14600). Description: Displacement of [3H]substance P from rat NK1 receptor expressed in CHO cells. The data set is classed as cell-based.
The target of data set [5] is Substance-P receptor (Cavia porcellus) (UniProt P30547). As to the kind of experiment: Antagonist activity at NK1 receptor in Hartley guinea pig isolated ileum assessed as inhibition of substance P-induced muscle contraction. In kind it is functional, tissue-based. The procedure, abridged:
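Guinea pig ileum LMMP preparation in 1 µM naloxone. Full substance P concentration–response curves run with and without test compound; maximal substance P peak taken as 100%. Ke is the antagonist concentration that halves substance P activity, from at least four tissues.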

Chain of Substance-P receptor (P25103 whole entry): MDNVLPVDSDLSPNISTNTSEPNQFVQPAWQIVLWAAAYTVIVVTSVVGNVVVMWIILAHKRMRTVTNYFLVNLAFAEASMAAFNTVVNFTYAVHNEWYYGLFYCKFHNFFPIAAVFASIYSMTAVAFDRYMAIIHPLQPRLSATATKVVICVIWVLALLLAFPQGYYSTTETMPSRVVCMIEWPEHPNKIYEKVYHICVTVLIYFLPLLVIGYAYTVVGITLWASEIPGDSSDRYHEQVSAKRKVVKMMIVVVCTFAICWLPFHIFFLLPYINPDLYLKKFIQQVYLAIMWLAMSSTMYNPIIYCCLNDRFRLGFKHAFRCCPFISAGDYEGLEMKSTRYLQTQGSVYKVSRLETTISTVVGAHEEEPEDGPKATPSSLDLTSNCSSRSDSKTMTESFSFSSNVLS
Chain of Substance-P receptor (Cavia porcellus) (P30547 whole entry): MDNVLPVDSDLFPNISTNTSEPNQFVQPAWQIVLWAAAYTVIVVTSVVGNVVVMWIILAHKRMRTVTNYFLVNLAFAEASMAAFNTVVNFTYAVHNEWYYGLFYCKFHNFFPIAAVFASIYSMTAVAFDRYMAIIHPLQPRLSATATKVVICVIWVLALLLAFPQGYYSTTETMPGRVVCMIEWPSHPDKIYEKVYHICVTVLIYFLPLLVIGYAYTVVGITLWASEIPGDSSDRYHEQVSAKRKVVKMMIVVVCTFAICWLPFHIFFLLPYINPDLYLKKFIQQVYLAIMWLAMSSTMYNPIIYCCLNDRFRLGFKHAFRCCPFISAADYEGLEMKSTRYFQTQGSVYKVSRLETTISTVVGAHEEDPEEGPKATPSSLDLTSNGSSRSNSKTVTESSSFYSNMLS

In data set [1], `CC(C)C[C@H](NC(=O)[C@@H]1CCCN1C(=O)[C@H](Cc1ccccc1)NC(=O)CNC(=O)[C@@H](C)NC(=O)[C@@H](N)Cc1ccc(O)cc1)C(=O)N[C@@H](Cc1c[nH]c2ccccc12)C(=O)N(C)Cc1ccccc1` yielded a logIC50 of -8.5. The inhibition in data set [2] is 33%. This compound displayed a logD in data set [3] of 3.5.
In the case of `CC(C)C[C@H](NC(=O)[C@@H]1CCCN1C(=O)[C@H](Cc1ccccc1)NC(=O)CNC(=O)[C@@H](C)NC(=O)[C@@H](N)Cc1ccc(O)cc1)C(=O)N[C@@H](Cc1c[nH]c2ccccc12)C(=O)N(C)Cc1cc(C(F)(F)F)cc(C(F)(F)F)c1`, the results for the logIC50 in data set [1] and in data set [4] were -8.5 and -7.7, respectively.
With `CC(C)C[C@H](NC(=O)[C@@H]1CCCN1C(=O)[C@H](Cc1ccccc1)NC(=O)CNC(=O)[C@@H](C)NC(=O)[C@@H](N)Cc1ccc(O)cc1)C(=O)N[C@@H](Cc1c[nH]c2ccccc12)C(=O)OCc1cc(C(F)(F)F)cc(C(F)(F)F)c1`, in data set [1], the affinity corresponds to a Ki of 0.046 nM and the logIC50 was -10. In addition, the logIC50 in data set [4] was -8.3. Further, the Ke in data set [5] was found to be 3.6 nM.
Turning to `CC(C)C[C@H](NC(=O)[C@@H]1CCCN1C(=O)[C@H](Cc1ccccc1)NC(=O)CNC(=O)[C@@H](C)NC(=O)[C@@H](N)Cc1ccc(O)cc1)C(=O)N[C@@H](Cc1c[nH]c2ccccc12)C(=O)OCc1ccccc1`, the logIC50 in data set [1] is -6.7; in data set [4], -6.1. Further, the logD in data set [3] was 3.8.
Consider `CC(C)C[C@H](NC(=O)[C@@H]1CCCN1C(=O)[C@H](Cc1ccccc1)NC(=O)CNC(=O)[C@@H](C)NC(=O)[C@@H](N)Cc1ccc(O)cc1)C(=O)N[C@@H](Cc1c[nH]c2ccccc12)C(=O)NCc1cc(C(F)(F)F)cc(C(F)(F)F)c1`, for which the logIC50 in data set [1] was -8.9; in data set [4], -7.
In data set [1], `CC(C)C[C@H](NC(=O)[C@@H]1CCCN1C(=O)[C@H](Cc1ccccc1)NC(=O)CNC(=O)[C@@H](C)NC(=O)[C@@H](N)Cc1ccc(O)cc1)C(=O)N[C@@H](Cc1c[nH]c2ccccc12)C(=O)NCc1ccccc1` displayed a logIC50 of -7.5. Moreover, in data set [2], the inhibition was 30%. In data set [5], the Ke was found to be 26 nM. Besides, the logD in data set [3] turned out to be 3.3.

As a reminder, the inhibition is the share of the control response that was lost under treatment. In general, logD refers to lipophilicity at a set pH, counting ionised and neutral species. High values mean higher lipophilicity, low ones lower lipophilicity. As usually defined, the Ki is the equilibrium dissociation constant of an inhibitor or competing ligand from its target. A lower Ki goes with a stronger hold on the target.
